Data: ChEMBL document CHEMBL5653631, “A Potent and Selective ULK1 Inhibitor Suppresses Autophagy and Sensitizes Cancer Cells to Nutrient Stress” (iScience, 2018)
Each block holds one compound with its values, some of them ahead of it.

How the values were obtained:
[1] = target: NT-3 growth factor receptor (Homo sapiens) (UniProt Q16288); assay: Inhibition of human recombinant TRKC at 500 nM in presence of ATP by radiometric assay relative to control
[2] = target: Vascular endothelial growth factor receptor 1 (Homo sapiens) (UniProt P17948); assay: Inhibition of human recombinant FLT1 at 500 nM in presence of ATP by radiometric assay relative to control
[3] = target: Serine/threonine-protein kinase 26 (Homo sapiens) (UniProt Q9P289); assay: Inhibition of human recombinant MST4 at 500 nM related to control ULK1
[4] = target: Tyrosine-protein kinase Fgr (Homo sapiens) (UniProt P09769); assay: Inhibition of human recombinant FGR at 500 nM in presence of ATP by radiometric assay relative to control
[5] = target: Homeodomain-interacting protein kinase 3 (Homo sapiens) (UniProt Q9H422); assay: Inhibition of human recombinant HIPK3 at 500 nM in presence of ATP by radiometric assay relative to control
Homeodomain-interacting protein kinase 3 (Homo sapiens), sequence (Q9H422 whole entry, looked up): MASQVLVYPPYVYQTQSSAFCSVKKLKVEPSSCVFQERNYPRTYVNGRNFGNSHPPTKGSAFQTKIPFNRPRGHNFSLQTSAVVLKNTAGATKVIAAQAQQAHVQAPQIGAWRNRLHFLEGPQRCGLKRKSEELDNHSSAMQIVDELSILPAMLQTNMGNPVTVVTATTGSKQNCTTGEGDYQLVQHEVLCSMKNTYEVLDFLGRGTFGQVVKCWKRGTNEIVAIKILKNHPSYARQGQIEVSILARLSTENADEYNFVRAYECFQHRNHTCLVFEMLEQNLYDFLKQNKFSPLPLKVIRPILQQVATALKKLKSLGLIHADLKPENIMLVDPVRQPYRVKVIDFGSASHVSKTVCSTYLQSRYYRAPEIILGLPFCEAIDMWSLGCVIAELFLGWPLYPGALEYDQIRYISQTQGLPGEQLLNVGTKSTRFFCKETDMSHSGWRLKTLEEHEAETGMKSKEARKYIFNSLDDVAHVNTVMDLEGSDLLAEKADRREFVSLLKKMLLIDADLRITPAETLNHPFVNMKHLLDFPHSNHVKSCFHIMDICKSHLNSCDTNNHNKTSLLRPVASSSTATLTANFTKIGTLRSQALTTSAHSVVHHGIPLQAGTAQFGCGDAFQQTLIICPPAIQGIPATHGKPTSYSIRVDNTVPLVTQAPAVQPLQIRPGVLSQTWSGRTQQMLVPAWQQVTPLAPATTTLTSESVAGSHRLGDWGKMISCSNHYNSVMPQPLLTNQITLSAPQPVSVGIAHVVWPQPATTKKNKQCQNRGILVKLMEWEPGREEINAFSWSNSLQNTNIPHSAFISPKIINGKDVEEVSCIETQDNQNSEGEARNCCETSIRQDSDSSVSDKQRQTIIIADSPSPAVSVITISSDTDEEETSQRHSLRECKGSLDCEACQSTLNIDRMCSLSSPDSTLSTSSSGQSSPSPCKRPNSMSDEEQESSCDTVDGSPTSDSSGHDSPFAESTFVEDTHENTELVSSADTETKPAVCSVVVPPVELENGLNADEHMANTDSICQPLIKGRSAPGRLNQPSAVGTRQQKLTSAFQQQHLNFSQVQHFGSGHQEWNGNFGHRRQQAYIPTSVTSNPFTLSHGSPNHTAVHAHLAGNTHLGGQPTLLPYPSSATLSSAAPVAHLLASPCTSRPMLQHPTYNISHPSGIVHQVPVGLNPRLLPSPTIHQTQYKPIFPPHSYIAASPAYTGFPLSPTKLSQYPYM

[6] = target: T1, Activin receptor type-1B (Homo sapiens) (UniProt P36896); assay: Inhibition of human recombinant ALK4 at 500 nM in presence of ATP by radiometric assay relative to control
T1 sequence (whole entry): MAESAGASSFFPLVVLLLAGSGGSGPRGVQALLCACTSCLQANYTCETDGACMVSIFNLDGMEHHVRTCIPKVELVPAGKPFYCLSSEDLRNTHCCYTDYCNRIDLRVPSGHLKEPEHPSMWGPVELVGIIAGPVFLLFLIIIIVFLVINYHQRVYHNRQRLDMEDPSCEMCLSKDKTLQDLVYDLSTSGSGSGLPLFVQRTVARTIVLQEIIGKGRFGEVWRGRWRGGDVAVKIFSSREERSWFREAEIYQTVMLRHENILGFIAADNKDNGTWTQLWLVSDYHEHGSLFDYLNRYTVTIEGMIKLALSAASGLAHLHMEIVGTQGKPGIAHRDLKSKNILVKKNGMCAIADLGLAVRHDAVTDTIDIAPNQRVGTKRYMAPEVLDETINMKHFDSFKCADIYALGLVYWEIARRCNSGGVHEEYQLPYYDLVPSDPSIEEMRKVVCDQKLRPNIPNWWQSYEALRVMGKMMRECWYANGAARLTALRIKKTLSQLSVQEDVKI
Outline: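 Panel of 327 recombinant human kinases, each assayed in vitro by radiometric activity assay in duplicate at a single inhibitor concentration per compound, chosen with reference to its ULK1 inhibition. Activity remaining was expressed as percent of vehicle control, and percent inhibition was calculated as 100 minus percent activity remaining.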

[7] = target: RAC-beta serine/threonine-protein kinase (Homo sapiens) (UniProt P31751); assay: Inhibition of human recombinant AKT2 at 500 nM in presence of ATP by radiometric assay relative to control
Outline: (§1)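 Panel of 327 recombinant human kinases in radiometric activity assays, each screened in duplicate at a single inhibitor concentration; percent activity remaining relative to vehicle control, percent inhibition taken as 100 minus activity remaining.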

[8] = target: Tau-tubulin kinase 1 (Homo sapiens) (UniProt Q5TCY1); assay: Inhibition of human recombinant TTBK1 at 500 nM related to control ULK1
[9] = target: Serine/threonine-protein kinase pim-2 (Homo sapiens) (UniProt Q9P1W9); assay: Inhibition of human recombinant PIM2 at 15 nM in presence of ATP by radiometric assay relative to control
[10] = target: Serine/threonine-protein kinase 32B (Homo sapiens) (UniProt Q9NY57); assay: Inhibition of human recombinant YANK2 at 15 nM related to control ULK1
Serine/threonine-protein kinase 32B (Homo sapiens), sequence (Q9NY57 whole entry): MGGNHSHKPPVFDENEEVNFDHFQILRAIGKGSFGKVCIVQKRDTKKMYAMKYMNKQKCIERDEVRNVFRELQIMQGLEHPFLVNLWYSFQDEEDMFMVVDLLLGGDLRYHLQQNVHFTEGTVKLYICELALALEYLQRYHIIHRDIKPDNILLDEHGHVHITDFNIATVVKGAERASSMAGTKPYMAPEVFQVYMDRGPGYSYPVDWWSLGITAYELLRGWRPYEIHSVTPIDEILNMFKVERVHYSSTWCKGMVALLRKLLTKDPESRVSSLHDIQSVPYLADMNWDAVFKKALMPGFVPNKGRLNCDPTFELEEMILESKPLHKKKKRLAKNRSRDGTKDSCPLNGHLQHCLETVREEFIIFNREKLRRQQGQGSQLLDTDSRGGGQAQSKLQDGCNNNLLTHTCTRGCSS

Homo sapiens = species: Homo sapiens; assay: Inhibition of human recombinant p70S6K at 15 nM in presence of ATP by radiometric assay relative to control
[11] = target: RAC-alpha serine/threonine-protein kinase (Homo sapiens) (UniProt P31749); assay: Inhibition of human recombinant AKT1 at 15 nM in presence of ATP by radiometric assay relative to control; outline: as §1
[12] = target: Vascular endothelial growth factor receptor 3 (Homo sapiens) (UniProt P35916); assay: Inhibition of human recombinant FLT4 at 15 nM related to control ULK1
Vascular endothelial growth factor receptor 3 (Homo sapiens), sequence (P35916 whole entry): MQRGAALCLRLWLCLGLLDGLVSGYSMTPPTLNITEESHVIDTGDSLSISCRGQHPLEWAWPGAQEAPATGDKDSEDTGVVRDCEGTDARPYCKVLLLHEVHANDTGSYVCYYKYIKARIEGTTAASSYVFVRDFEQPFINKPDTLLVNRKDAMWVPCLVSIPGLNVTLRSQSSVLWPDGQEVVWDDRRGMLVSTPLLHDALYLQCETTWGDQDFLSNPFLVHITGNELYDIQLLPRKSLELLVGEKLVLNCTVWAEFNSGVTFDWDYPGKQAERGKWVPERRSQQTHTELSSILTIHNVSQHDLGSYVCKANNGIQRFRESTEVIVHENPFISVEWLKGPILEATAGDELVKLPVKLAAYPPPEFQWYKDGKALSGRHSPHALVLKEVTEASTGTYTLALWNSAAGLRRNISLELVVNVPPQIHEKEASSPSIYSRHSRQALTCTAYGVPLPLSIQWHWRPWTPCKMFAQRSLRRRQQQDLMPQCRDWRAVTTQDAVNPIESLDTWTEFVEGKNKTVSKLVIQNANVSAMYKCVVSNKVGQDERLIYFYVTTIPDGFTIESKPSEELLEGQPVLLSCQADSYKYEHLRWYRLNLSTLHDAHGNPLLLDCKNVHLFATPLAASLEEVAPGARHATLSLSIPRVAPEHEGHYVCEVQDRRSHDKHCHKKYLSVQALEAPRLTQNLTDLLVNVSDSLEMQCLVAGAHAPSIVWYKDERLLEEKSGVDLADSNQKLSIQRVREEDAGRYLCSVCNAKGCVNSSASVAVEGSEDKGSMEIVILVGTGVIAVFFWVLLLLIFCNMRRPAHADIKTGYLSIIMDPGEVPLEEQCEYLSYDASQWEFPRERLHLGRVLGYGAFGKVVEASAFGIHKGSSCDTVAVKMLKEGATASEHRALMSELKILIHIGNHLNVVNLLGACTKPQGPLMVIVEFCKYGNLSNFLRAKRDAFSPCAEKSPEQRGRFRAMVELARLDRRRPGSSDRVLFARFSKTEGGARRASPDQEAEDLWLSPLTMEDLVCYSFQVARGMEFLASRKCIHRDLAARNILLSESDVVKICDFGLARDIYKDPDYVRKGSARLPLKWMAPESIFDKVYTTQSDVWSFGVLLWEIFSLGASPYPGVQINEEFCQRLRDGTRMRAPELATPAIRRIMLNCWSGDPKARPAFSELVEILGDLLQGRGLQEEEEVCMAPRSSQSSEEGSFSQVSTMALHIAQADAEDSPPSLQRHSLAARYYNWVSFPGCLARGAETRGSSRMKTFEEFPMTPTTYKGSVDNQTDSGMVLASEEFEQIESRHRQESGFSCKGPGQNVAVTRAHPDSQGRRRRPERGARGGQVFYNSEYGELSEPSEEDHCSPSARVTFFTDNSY

[13] = target: Transient receptor potential cation channel subfamily M member 7 (Homo sapiens) (UniProt Q96QT4); assay: Inhibition of human recombinant ChaK1 at 40 nM related to control ULK1
Transient receptor potential cation channel subfamily M member 7 (Homo sapiens), sequence (Q96QT4 whole entry): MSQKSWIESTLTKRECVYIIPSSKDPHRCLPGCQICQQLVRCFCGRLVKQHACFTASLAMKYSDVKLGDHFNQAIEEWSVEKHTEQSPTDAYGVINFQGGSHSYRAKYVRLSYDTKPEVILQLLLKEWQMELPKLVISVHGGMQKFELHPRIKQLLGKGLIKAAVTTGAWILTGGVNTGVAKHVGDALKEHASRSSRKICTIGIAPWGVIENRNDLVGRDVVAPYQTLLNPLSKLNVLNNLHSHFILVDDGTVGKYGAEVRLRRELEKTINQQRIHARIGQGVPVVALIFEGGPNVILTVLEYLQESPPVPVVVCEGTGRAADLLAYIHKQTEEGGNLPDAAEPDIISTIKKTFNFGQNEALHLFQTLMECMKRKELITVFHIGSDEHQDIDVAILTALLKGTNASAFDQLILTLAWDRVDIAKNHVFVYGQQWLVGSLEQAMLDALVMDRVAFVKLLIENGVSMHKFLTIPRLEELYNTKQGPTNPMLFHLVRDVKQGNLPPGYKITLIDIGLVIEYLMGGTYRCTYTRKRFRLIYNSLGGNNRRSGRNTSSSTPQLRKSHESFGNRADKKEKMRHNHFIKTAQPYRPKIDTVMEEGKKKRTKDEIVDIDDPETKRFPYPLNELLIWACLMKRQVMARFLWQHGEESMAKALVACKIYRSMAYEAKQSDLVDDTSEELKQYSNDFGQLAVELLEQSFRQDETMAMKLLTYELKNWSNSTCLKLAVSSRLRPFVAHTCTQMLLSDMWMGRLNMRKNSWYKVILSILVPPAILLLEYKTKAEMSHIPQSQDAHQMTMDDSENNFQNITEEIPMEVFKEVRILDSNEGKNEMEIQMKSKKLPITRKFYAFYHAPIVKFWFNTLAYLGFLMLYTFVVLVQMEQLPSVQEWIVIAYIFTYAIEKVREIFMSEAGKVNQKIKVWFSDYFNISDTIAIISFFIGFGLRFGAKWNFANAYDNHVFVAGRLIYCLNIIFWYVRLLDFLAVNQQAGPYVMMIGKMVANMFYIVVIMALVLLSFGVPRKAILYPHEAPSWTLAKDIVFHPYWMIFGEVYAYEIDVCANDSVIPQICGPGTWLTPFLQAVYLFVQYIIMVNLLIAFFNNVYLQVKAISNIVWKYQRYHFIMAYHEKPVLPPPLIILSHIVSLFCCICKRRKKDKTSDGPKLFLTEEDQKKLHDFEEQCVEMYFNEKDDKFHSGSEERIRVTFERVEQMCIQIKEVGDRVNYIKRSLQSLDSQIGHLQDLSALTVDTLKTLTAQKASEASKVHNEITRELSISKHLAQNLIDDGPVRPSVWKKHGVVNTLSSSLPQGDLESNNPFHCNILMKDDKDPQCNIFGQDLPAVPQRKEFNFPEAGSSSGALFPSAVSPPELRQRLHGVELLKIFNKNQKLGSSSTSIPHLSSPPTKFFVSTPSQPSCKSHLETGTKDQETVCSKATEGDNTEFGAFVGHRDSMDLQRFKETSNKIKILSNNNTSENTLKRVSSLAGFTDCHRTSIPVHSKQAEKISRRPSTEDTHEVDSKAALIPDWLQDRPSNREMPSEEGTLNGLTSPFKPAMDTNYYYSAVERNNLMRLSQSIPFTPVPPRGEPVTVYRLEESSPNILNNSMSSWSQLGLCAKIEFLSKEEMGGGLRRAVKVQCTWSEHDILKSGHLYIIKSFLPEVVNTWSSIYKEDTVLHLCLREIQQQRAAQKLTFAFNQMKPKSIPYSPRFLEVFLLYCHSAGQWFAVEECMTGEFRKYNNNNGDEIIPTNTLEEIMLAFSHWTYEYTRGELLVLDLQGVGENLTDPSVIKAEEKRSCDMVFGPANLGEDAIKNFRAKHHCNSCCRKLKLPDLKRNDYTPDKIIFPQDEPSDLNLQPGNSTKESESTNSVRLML

[14] = target: Mitogen-activated protein kinase 10 (Homo sapiens) (UniProt P53779); assay: Inhibition of human recombinant JNK3 at 40 nM related to control ULK1
[15] = target: Tyrosine-protein kinase Fyn (Homo sapiens) (UniProt P06241); assay: Inhibition of human recombinant FYN at 40 nM related to control ULK1
[16] = target: Maternal embryonic leucine zipper kinase (Homo sapiens) (UniProt Q14680); assay: Inhibition of human recombinant MELK at 40 nM in presence of ATP by radiometric assay relative to control
[17] = target: Fibroblast growth factor receptor 1 (Homo sapiens) (UniProt P11362); assay: Inhibition of human recombinant FGFR1 at 40 nM in presence of ATP by radiometric assay relative to control
[18] = target: Calcium/calmodulin-dependent protein kinase type II subunit beta (Homo sapiens) (UniProt Q13554); assay: Inhibition of human recombinant CaMK2b at 40 nM in presence of ATP by radiometric assay relative to control
[19] = target: Serine/threonine-protein kinase MRCK alpha (Homo sapiens) (UniProt Q5VT25); assay: Inhibition of human recombinant MRCKa at 40 nM related to control ULK1
[20] = target: T2, NUAK family SNF1-like kinase 1 (Homo sapiens) (UniProt O60285); assay: Inhibition of human recombinant NuaK1 at 40 nM in presence of ATP by radiometric assay relative to control
T2 sequence (whole entry): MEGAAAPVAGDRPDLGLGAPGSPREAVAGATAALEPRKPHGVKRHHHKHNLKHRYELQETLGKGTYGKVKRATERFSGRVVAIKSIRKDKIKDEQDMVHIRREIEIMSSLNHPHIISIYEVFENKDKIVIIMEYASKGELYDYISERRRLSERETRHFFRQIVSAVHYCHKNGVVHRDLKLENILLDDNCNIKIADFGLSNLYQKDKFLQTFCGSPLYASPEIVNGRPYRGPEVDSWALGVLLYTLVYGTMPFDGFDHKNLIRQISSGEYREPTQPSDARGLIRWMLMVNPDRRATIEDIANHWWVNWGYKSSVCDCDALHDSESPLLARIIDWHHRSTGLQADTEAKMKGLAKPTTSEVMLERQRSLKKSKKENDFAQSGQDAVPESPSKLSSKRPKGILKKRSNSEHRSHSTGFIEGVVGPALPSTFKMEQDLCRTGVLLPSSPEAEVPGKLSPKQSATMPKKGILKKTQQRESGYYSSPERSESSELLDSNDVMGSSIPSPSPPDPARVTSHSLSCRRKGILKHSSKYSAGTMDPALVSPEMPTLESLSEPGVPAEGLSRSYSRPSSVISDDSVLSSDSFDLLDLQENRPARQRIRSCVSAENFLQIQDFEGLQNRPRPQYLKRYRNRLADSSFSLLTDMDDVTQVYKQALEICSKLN

inhibition [1]: 0%
inhibition [2]: 2%
fold change (FC) [3]: 0
inhibition [4]: 8%
inhibition [5]: 6%
inhibition [6]: 15%
inhibition [7]: 7%
fold change (FC) [8]: 0.01
Compound: CNC(=O)c1ccccc1Oc1nc(Nc2cc(OC)c(OC)c(OC)c2)ncc1Br

inhibition [9]: 0%
fold change (FC) [10]: 0
inhibition (Homo sapiens): 17%
inhibition [11]: 0%
fold change (FC) [12]: 0.4
Compound: CC(C)[C@H](NC(=O)c1cc(-c2cnn3cc(-c4ccc(OCCN5CCCCC5)cc4)cnc23)cs1)C(F)(F)F

fold change (FC) [13]: 0.01
fold change (FC) [14]: 0
fold change (FC) [15]: 0
inhibition [16]: 20%
inhibition [17]: 0%
inhibition [18]: 0%
fold change (FC) [19]: 0.03
inhibition [20]: 5%
Compound: O=C(N[C@@H](C1CC1)C(F)(F)F)c1cc(-c2cnn3cc(-c4ccc(F)cc4)cnc23)cs1
